Measured values: ChEMBL document CHEMBL4725264, “Synthesis and biological evaluation of a novel photo-activated histone deacetylase inhibitor” (Bioorg Med Chem Lett, 2020)
The source made the active and inactive calls. No cut-off for these calls is given here.

How the values were obtained:
[1] = Drug metabolism assessed as photolysis by measuring parent compound at 4.26 mM using MeCN and Water (1:3) as solvent system measured upon irradiation with 8-Watt UV365nm light after 30 mins by HPLC analysis; assay type: physicochemical; conditions: MeCN and water (1:3) solvent system, read-out: Drug metabolism
In short: (§1)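 Caged compound prepared as 4.26 mM solution in MeCN/water (1:3). Irradiated with 8-Watt 365 nm UV lamp. Aliquots taken at 30, 45, 60, 75 and 90 min and analysed by HPLC for remaining caged parent and released hydroxamic acid (identified by m/z). Carboxamide side product tracked by its separate peak.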

[2] = Drug metabolism assessed as photolysis by measuring parent compound at 85 uM using DMSO, EtOH and water (4:4:92) as solvent system measured upon irradiation with 100mW UV365nm light after 4 mins by HPLC analysis; assay type: physicochemical; conditions: EtOH and water (4:4:92) solvent system, read-out: Drug metabolism
[3] = Drug metabolism assessed as photolysis by measuring parent compound at 4.26 mM using MeCN and Water (1:3) as solvent system measured upon irradiation with 8-Watt UV365nm light after 60 mins by HPLC analysis; assay type: physicochemical; conditions: MeCN and water (1:3) solvent system, read-out: Drug metabolism; in short: as §1
[4] = Drug metabolism assessed as photolysis by measuring parent compound at 4.26 mM using MeCN and Water (1:3) as solvent system measured upon irradiation with 8-Watt UV365nm light after 90 mins by HPLC analysis; assay type: physicochemical; conditions: MeCN and water (1:3) solvent system, read-out: Drug metabolism; in short: as §1
[5] = Drug metabolism assessed as photolysis by measuring parent compound at 4.26 mM using MeCN and Water (1:3) as solvent system measured upon irradiation with 8-Watt UV365nm light after 45 mins by HPLC analysis; assay type: physicochemical; conditions: MeCN and water (1:3) solvent system, read-out: Drug metabolism; in short: as §1
HUVEC = assay: Cytotoxicity against HUVEC at 1.0 mmol/L after 24 hrs by trypan blue staining based assay; assay type: cell-based; conditions: human, 1000 µM
In short: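 HUVECs (pooled donor) grown in Medium-199 with 20% FCS, endothelial cell growth factor and heparin, 37 °C, 5% CO2. Agents dissolved in 100% DMSO and added at final 1.0 mmol/L for 24 h. Viability scored by 0.4% trypan blue exclusion right after culture, relative to viable count at start. Untreated cells as control. At least 3 repeats, averaged.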

[6] = Drug metabolism assessed as photolysis by measuring parent compound at 85 uM using DMSO, EtOH and water (4:4:92) as solvent system measured upon irradiation with 100mW UV365nm light after 6 mins by HPLC analysis; assay type: physicochemical; conditions: EtOH and water (4:4:92) solvent system, read-out: Drug metabolism
[7] = Drug metabolism assessed as photolysis by measuring parent compound at 85 uM using DMSO, EtOH and water (4:4:92) as solvent system measured upon irradiation with 100mW UV365nm light after 2 mins by HPLC analysis; assay type: physicochemical
[8] = target: T1, Histone deacetylase (Homo sapiens) (UniProt Q13547+O15379+Q9UBN7+Q92769+Q9UQL6+Q8WUI4+Q9BY41+Q96DB2+P56524+Q9UKV0+Q969S8); assay: Inhibition of HDAC in human HL-60 cells assessed as increase in H3 histone acetylation at 10 uM after 24 hrs by Western blot anlaysis; assay type: cell-based
In short: (§2)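 Caged compound coated on angioplasty balloon at 3.0ug/mm2. Balloon either exposed to 365 nm UV (65mW, 4 min) or left unexposed, then compound eluted. HL60 cells (RPMI-1640, 10% heat-inactivated FCS, 37 °C, 5% CO2) treated with eluate at 10.0 µM for 24 h, then PBS-washed. Histones acid-extracted (H2SO4, acetone precipitation), quantified by Bradford. 25 µg per lane run on 15% SDS-PAGE and transferred to PVDF. Blocked in 5% milk, probed overnight at 4 °C with anti-acetyl histone H3, detected with HRP anti-rabbit IgG (1:1000). Untreated cells as control.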

[9] = Drug metabolism assessed as photolysis by measuring parent compound at 4.26 mM using MeCN and Water (1:3) as solvent system measured upon irradiation with 8-Watt UV365nm light after 75 mins by HPLC analysis; assay type: physicochemical; conditions: MeCN and water (1:3) solvent system, read-out: Drug metabolism; in short: as §1
[10] = target: T1, Histone deacetylase (Homo sapiens); assay: Inhibition of HDAC in human HL-60 cells assessed as increase in H3 histone acetylation at 10 uM under UV irradiation after 24 hrs by Western blot anlaysis; assay type: cell-based; in short: as §2

remaining at 0.5 h, 4260 µM [1] [%]	remaining at 4 min, 85 µM [2] [%]	remaining at 1 h, 4260 µM [3] [%]	remaining at 1.5 h, 4260 µM [4] [%]	remaining at 0.75 h, 4260 µM [5] [%]	remaining at 0.1 h, 85 µM [6] [%]	Drug metabolism [7] [%]	inhibition [8]	remaining at 1.25 h, 4260 µM [9] [%]	inhibition [10]	Structure (SMILES)	Activity (HUVEC)
53.3	11.1	8.4	0.7	18	8.2	28.9	inactive	2.4	Active	COc1cc(C(C)ONC(=O)c2ccc(-c3cccc(NS(C)(=O)=O)c3)cc2)c([N+](=O)[O-])cc1OCCCC(=O)O (centres undefined)	Non-Toxic
–	–	–	–	–	–	–	Active	–	–	CS(=O)(=O)Nc1cccc(-c2ccc(C(=O)NO)cc2)c1	Toxic
–	–	–	–	–	–	–	–	–	–	CC(=O)O[C@H]1C(=O)[C@@]2(C)[C@H]([C@H](OC(=O)c3ccccc3)[C@]3(O)C[C@H](OC(=O)[C@H](O)[C@@H](NC(=O)c4ccccc4)c4ccccc4)C(C)=C1C3(C)C)[C@]1(OC(C)=O)CO[C@@H]1C[C@@H]2O [PACLITAXEL]	Toxic
